{"data": "Measured values from different studies", "target": "Receptor tyrosine-protein kinase erbB-2 (ERBB2, Homo sapiens, UniProt P04626)", "note": "Each line is one published result; the experiments were not run side by side."}
{"SMILES": "CN(C)c1nccc(-c2cnc3ncccn23)n1", "assay": "binding", "conditions": "1 µM", "remaining binding": "0%"}
{"SMILES": "CS(=O)(=O)N1CCCC(NC(=O)[C@H](CCC2CCCCC2)NC(=O)c2ccc(CNC(=O)c3cnc4ccccn34)cc2)C1 (some centres unmarked)", "assay": "cell-free assay, competition with immobilised ligand", "conditions": "0.1 µM", "remaining binding": "100%"}
{"SMILES": "C[C@@H]1CN(c2ccc3ncc(-c4ccc5[nH]nc(C6CC6)c5c4)n3n2)C[C@H](C)O1", "assay": "binding, competition with immobilised ligand", "conditions": "0.5 µM", "remaining binding": "68%"}
{"SMILES": "O=C(c1ccc(Nc2ncc(Cl)c(-c3cc4ccccc4s3)n2)cc1)N1CCC(N2CCCC2)CC1", "assay": "binding, competition with immobilised ligand", "conditions": "1 µM", "remaining binding": "100%"}
{"SMILES": "C[C@H]1CCN(c2nccc(-c3cnn4ncccc34)n2)C1", "assay": "binding", "conditions": "1 µM", "remaining binding": "94%"}
{"SMILES": "O=C(Nc1cccnn1)N1CC(C/C=C/c2cncc(Oc3ccc(C(F)(F)F)cn3)n2)C1", "assay": "cell-free assay, competition with immobilised ligand", "conditions": "1 µM", "remaining binding": "83%"}
{"SMILES": "c1cnn2ncc(-c3ccnc(N4CCC45COC5)n3)c2c1", "assay": "binding", "conditions": "1 µM", "remaining binding": "86%"}
{"SMILES": "O=C(NCCCN1CCOCC1)c1ccc(Nc2ncc(Cl)c(-c3ccc(Cl)s3)n2)cc1", "assay": "binding, competition with immobilised ligand", "conditions": "1 µM", "remaining binding": "80%"}
{"SMILES": "CN(CCCC(F)(F)F)c1nccc(-c2cnn3ncccc23)n1", "assay": "binding", "conditions": "1 µM", "remaining binding": "99%"}
{"SMILES": "COc1ncc2cc3ccccc3nc2c1C#N", "assay": "cell-free assay, competition with immobilised ligand", "conditions": "5 µM", "remaining binding": "70%"}
{"SMILES": "CC(C)(C)c1ccc(-c2nc(CBr)nn2-c2cccc(O)c2)cc1", "assay": "cell-free assay, competition with immobilised ligand", "conditions": "10 µM", "remaining binding": "84%"}
{"SMILES": "N[C@@H]1CCN(c2nccc(-c3cnn4ncccc34)n2)C1", "assay": "binding", "conditions": "1 µM", "remaining binding": "100%"}
{"SMILES": "Nc1ncc2c(n1)-c1c([nH]c3ccc(C#CC4CC4)cc13)CCCC2", "assay": "binding, competition with immobilised ligand", "conditions": "1 µM", "remaining binding": "91%"}
{"SMILES": "C[C@@H](c1cccc(C#N)c1)n1cc(Cl)cc(C(N)=O)c1=N", "assay": "cell-free assay, competition with immobilised ligand", "conditions": "1 µM", "remaining binding": "96%"}
{"SMILES": "CN(c1nccc(-c2cnn3ncccc23)n1)C1CC1", "assay": "binding", "conditions": "1 µM", "remaining binding": "85%"}
{"SMILES": "O=C(Nc1cnc(Oc2ccc(F)cc2)nc1)N1CCc2ncccc2[C@@H]1c1ccc(F)cc1", "assay": "cell-free assay, competition with immobilised ligand", "conditions": "1 µM", "remaining binding": "80%"}
{"SMILES": "Cc1cnc(Nc2ccc(C(=O)N3CCC(N4CCCC4)CC3)cc2)nc1-c1cc2ccccc2s1", "assay": "binding, competition with immobilised ligand", "conditions": "1 µM", "remaining binding": "64%"}
{"SMILES": "CC(=O)c1c(NS(C)(=O)=O)c2cc(-c3ccc(Cl)cc3)c(-c3ccc(Cl)cc3Cl)nc2n(C)c1=O", "assay": "cell-free assay, competition with immobilised ligand", "conditions": "1 µM", "remaining binding": "100%"}
{"SMILES": "O=C(NCC1CCOCC1)c1n[nH]cc1NC(=O)c1c(F)cccc1F", "assay": "binding, competition with immobilised ligand", "conditions": "1 µM", "remaining binding": "90%"}
{"SMILES": "CS(=O)(=O)NCC[C@H](NC(=O)c1cncc2c1cnn2-c1ccc(F)cc1)c1ccnc(S(C)(=O)=O)c1", "assay": "cell-free assay, competition with immobilised ligand", "conditions": "1 µM", "remaining binding": "100%"}
{"SMILES": "N#Cc1ccccc1CSc1nnc2c(n1)[nH]c1ccccc12", "assay": "binding, competition with immobilised ligand", "conditions": "10 µM", "remaining binding": "94%"}
{"SMILES": "CNC(=O)[C@@H]1CC[C@@H](n2c(-c3ccc4cnccc4c3)nc3ccc(C(=O)NCc4cccc(C(N)=O)c4)cc32)C1", "assay": "binding, competition with immobilised ligand", "conditions": "1 µM", "remaining binding": "100%"}
{"SMILES": "COc1cccc(CNC(=O)c2nc3scc(COCc4ccc(C(=O)O)cc4)c3c(=O)[nH]2)c1", "assay": "cell-free assay, competition with immobilised ligand", "conditions": "1 µM", "remaining binding": "97.2%"}
